From ChEMBL document CHEMBL1134569, “Synthesis and in vitro and in vivo antimalarial activity of new 4-anilinoquinolines” (J Med Chem, 2001) come the findings set out here.

Data set [1] relates to Plasmodium falciparum. Nature of the data set: Inhibitory activity against chloroquine-resistant Plasmodium falciparum FcB1R. Type of data set: functional, organism-based. As to conditions: Plasmodium falciparum.
Data set [2] is described as follows: Cytotoxicity upon MRC-5 cells (diploid embryonic lung cell line) at 3.1 uM. The format is cell-based, MRC5. As to conditions: human. The procedure, abridged:
(§1)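 MRC-5 human diploid embryonic lung cells seeded at 5000/well, washed after 24 h, then given 2-fold drug dilutions in RPMI + 5% FCS (final DMSO below 0.5%). Incubated at 37 °C, 5% CO₂, for 7 days. MTT read-out at 540 nm, scored as percent absorbance reduction versus untreated controls.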

Data set [3] is described as follows: Cytotoxicity upon MRC-5 cells (diploid embryonic lung cell line) at 6.3 uM. Type of data set: cell-based, MRC5. The note with it: human. The procedure, abridged: as §1
Data set [4] is described as follows: Cytotoxicity upon MPMs (mouse peritoneal macrophages) at 6.3 uM. The procedure, abridged:
(§2)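 Mouse peritoneal macrophages harvested 48 h after potato-starch stimulation and seeded at 30000 cells/well. After 24 h, washed and exposed to 2-fold drug dilutions in RPMI + 5% FCS (final DMSO below 0.5%) at 37 °C, 5% CO₂, for 7 days. Toxicity scored microscopically as toxic or not versus untreated controls.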

Data set [5] in a line: Cytotoxicity upon MPMs (mouse peritoneal macrophages) at 12.5 uM conc.;NT=No Toxicity. Summed up: as §2
The nature of data set [6]: Cytotoxicity upon MPMs (mouse peritoneal macrophages) at 3.1 uM conc.;NT=No Toxicity. Summed up: as §2
Data set [7] can be described thus: Cytotoxicity upon MRC-5 cells (diploid embryonic lung cell line) at 12.5 uM. As to conditions: human. Type of data set: cell-based, MRC5. Summed up: as §1
The nature of data set [8]: Cytotoxicity upon MRC-5 cells (diploid embryonic lung cell line) at 25 uM conc. Type of data set: cell-based, MRC5. As to conditions: human. Summed up: as §1
Data set [9] is described as follows: Cytotoxicity upon MPMs (mouse peritoneal macrophages) at 2 uM. The procedure, abridged: as §2
The nature of data set [10]: Cytotoxicity upon MRC-5 cells (diploid embryonic lung cell line) at 1.6 uM conc. Type of data set: cell-based, MRC5. As to conditions: human. Summed up: as §1

The IC50 is the midpoint of a concentration-inhibition curve. The low end stands for inhibition by little substance, the high end for a need for much substance. In data set [1], `O=CNc1cc(CO)cc(Nc2ccnc3cc(Cl)ccc23)c1` registered an IC50 of 360 nM. The compound further returned a cytotoxicity at 3.1 µM in data set [2] of 0%. In addition, the cytotoxicity at 6.3 µM in data set [3] came to 0%. Moreover, the NT entry in data set [4], in data set [5] and in [6] was “Cytotoxicity upon MPMs at 6.3 uM” each time. In [7], this compound came in with a cytotoxicity at 12.5 µM of 0%.
Turning to `CN1CCN(CC(=O)Nc2cc(CO)cc(Nc3ccnc4cc(Cl)ccc34)c2)CC1`, in data set [1], inhibition was half-maximal at 344 nM (IC50). In data set [2], this compound returned a cytotoxicity at 3.1 µM of 0%. Further, the cytotoxicity at 6.3 µM in [3] turned out to be 0%. The NT entry in [4], in data set [5] and in data set [6] was “Cytotoxicity upon MPMs at 6.3 uM” in each case. In [7], this compound displayed a cytotoxicity at 12.5 µM of 0%.
`O=C(CN1CCCCC1)Nc1cc(COC(=O)CCCCCN2CCCCC2)cc(Nc2ccnc3cc(Cl)ccc23)c1` returned an IC50 in data set [1] of 27.4 nM. In data set [8], this compound returned a cytotoxicity at 25 µM of 92%. Besides, the NT result in data set [9], in [4] and in data set [5] was “Cytotoxicity upon MPMs at 2 uM” in each case. The compound further gave a cytotoxicity at 6.3 µM in data set [3] of 81%. Also, in data set [10], the cytotoxicity at 1.6 µM was 0%.
`O=C(CN1CCCCC1)Nc1cc(COC(=O)CCCCN2CCCC2)cc(Nc2ccnc3cc(Cl)ccc23)c1`: the IC50 in data set [1] turned out to be 23 nM. In data set [8], this compound showed a cytotoxicity at 25 µM of 82%. Moreover, the NT entry in data set [9], in [4] and in [5] was “Cytotoxicity upon MPMs at 2 uM” throughout. This compound yielded a cytotoxicity at 6.3 µM in data set [3] of 83%. In data set [10], this compound registered a cytotoxicity at 1.6 µM of 0%.
Take `O=C(CN1CCOCC1)Nc1cc(CO)cc(Nc2ccnc3cc(Cl)ccc23)c1`: in [1], the IC50 is over 1000 nM. The compound also yielded a cytotoxicity at 3.1 µM in data set [2] of 0%. Also, the cytotoxicity at 6.3 µM in [3] was 0%. Further, the NT entry in data set [4], in data set [5] and in data set [6] was “Cytotoxicity upon MPMs at 6.3 uM” in each case. The compound further registered a cytotoxicity at 12.5 µM in [7] of 0%.
Compound `O=C(CO)Nc1cc(CO)cc(Nc2ccnc3cc(Cl)ccc23)c1` had a concentration for half-maximal inhibition (IC50) in [1] of over 1000 nM. Further, the cytotoxicity at 3.1 µM in data set [2] is 0%. For the same compound, in [3], the cytotoxicity at 6.3 µM is 0%. In addition, the NT entry in [4], in data set [5] and in [6] was “Cytotoxicity upon MPMs at 6.3 uM” throughout. In [7], this compound returned a cytotoxicity at 12.5 µM of 0%.
In data set [1], `CC1CCN(CCCCCCCC(=O)Nc2cc(CO)cc(Nc3ccnc4cc(Cl)ccc34)c2)CC1` had an IC50 of 308 nM. In addition, the cytotoxicity at 3.1 µM in [2] came to 0%. Moreover, in [3], the cytotoxicity at 6.3 µM is 0%. Besides, the NT entry in data set [4], in [5] and in [6] was “Cytotoxicity upon MPMs at 6.3 uM” throughout. Besides, the cytotoxicity at 12.5 µM in data set [7] came to 0%.
In data set [1], `CN1CCN(CCCCC(=O)OCc2cc(NC(=O)CN3CCCCC3)cc(Nc3ccnc4cc(Cl)ccc34)c2)CC1` gave an IC50 of 65.1 nM. For the same compound, the cytotoxicity at 25 µM in data set [8] is 97%. The NT entry in data set [9], in data set [4] and in [5] was “Cytotoxicity upon MPMs at 2 uM” throughout. In addition, the cytotoxicity at 6.3 µM in [3] was 0%. In addition, in data set [10], the cytotoxicity at 1.6 µM turned out to be 0%.
In data set [1], `O=C(CN1CCCCC1)Nc1cc(COC(=O)CCCCBr)cc(Nc2ccnc3cc(Cl)ccc23)c1` registered a half-inhibitory concentration (IC50) of 151 nM. In [8], this compound returned a cytotoxicity at 25 µM of 0%. For the same compound, the NT result in [9], in data set [4] and in data set [5] was “Cytotoxicity upon MPMs at 2 uM” throughout. For the same compound, the cytotoxicity at 6.3 µM in data set [3] came out at 0%. The compound also registered a cytotoxicity at 1.6 µM in [10] of 0%.
Turning to `O=C(C[n+]1ccccc1)Nc1cc(CO)cc(Nc2ccnc3cc(Cl)ccc23)c1.[Cl-]`, 927 nM corresponded to half-maximal inhibition in data set [1] (IC50). This compound registered a cytotoxicity at 3.1 µM in data set [2] of 0%. In addition, the cytotoxicity at 6.3 µM in data set [3] turned out to be 0%. Besides, the NT entry in data set [4], in data set [5] and in [6] was “Cytotoxicity upon MPMs at 6.3 uM” throughout. Besides, the cytotoxicity at 12.5 µM in data set [7] was found to be 0%.
The compound `O=C(CNCc1ccccc1)Nc1cc(CO)cc(Nc2ccnc3cc(Cl)ccc23)c1` had a half-maximal inhibitory concentration (IC50) in data set [1] of 193 nM. In data set [2], this compound showed a cytotoxicity at 3.1 µM of 0%. Besides, the cytotoxicity at 6.3 µM in [3] worked out at 0%. Moreover, the NT entry in data set [4], in data set [5] and in data set [6] was “Cytotoxicity upon MPMs at 6.3 uM” throughout. This compound also came in with a cytotoxicity at 12.5 µM in [7] of 0%.
With `Nc1cc(CO)cc(Nc2ccnc3cc(Cl)ccc23)c1`, the half-inhibitory concentration (IC50) in [1] was 279 nM. The NT entry in data set [9], in [4], in [5] and in data set [6] was “Cytotoxicity upon MPMs at 2 uM” each time. In addition, in data set [2], the cytotoxicity at 3.1 µM turned out to be 0%. The cytotoxicity at 6.3 µM in [3] is 0%. This compound returned a cytotoxicity at 1.6 µM in data set [10] of 0%. Further, the cytotoxicity at 12.5 µM in data set [7] came out at 0%.
`O=C(CN1CCCCC1)Nc1cc(COC(=O)CCN2CCCCC2)cc(Nc2ccnc3cc(Cl)ccc23)c1` returned an IC50 in data set [1] of 78.3 nM. Moreover, the cytotoxicity at 25 µM in [8] was determined as 90%. Besides, the NT result in data set [9], in data set [4] and in data set [5] was “Cytotoxicity upon MPMs at 2 uM” each time. In [3], the cytotoxicity at 6.3 µM came to 0%. The compound also yielded a cytotoxicity at 1.6 µM in data set [10] of 0%.
`O=C(Nc1cc(CO)cc(Nc2ccnc3cc(Cl)ccc23)c1)c1ccccc1`: the IC50 in data set [1] is over 1000 nM. The cytotoxicity at 3.1 µM in data set [2] turned out to be 0%. The compound further yielded a cytotoxicity at 6.3 µM in data set [3] of 0%. The NT entry in data set [4], in data set [5] and in data set [6] was “Cytotoxicity upon MPMs at 6.3 uM” each time. Besides, the cytotoxicity at 12.5 µM in data set [7] was found to be 0%.
As to `Nc1ccn(CC(=O)Nc2cc(CO)cc(Nc3ccnc4cc(Cl)ccc34)c2)n1`, in [1], the IC50 was 806 nM. Also, the cytotoxicity at 3.1 µM in data set [2] turned out to be 0%. The compound further yielded a cytotoxicity at 6.3 µM in [3] of 0%. Moreover, the NT result in data set [4], in data set [5] and in data set [6] was “Cytotoxicity upon MPMs at 6.3 uM” throughout. In [7], this compound came in with a cytotoxicity at 12.5 µM of 0%.
`O=C(CN1CCCCC1)Nc1cc(COC(=O)CN2CCCCC2)cc(Nc2ccnc3cc(Cl)ccc23)c1` had an IC50 in [1] of 54 nM. For the same compound, in data set [8], the cytotoxicity at 25 µM is 93%. In data set [3], this compound gave a cytotoxicity at 6.3 µM of 0%. The same compound displayed a cytotoxicity at 1.6 µM in data set [10] of 0%.
As for `CC1CCN(CCCCCC(=O)Nc2cc(CO)cc(Nc3ccnc4cc(Cl)ccc34)c2)CC1`, 304 nM corresponded to half-maximal inhibition in data set [1] (IC50). The compound also returned a cytotoxicity at 3.1 µM in data set [2] of 0%. Besides, the cytotoxicity at 6.3 µM in [3] came to 0%. Besides, the NT entry in data set [4], in [5] and in [6] was “Cytotoxicity upon MPMs at 6.3 uM” each time. The compound also returned a cytotoxicity at 12.5 µM in data set [7] of 0%.
Compound `CCN(CC)CCCCC(=O)OCc1cc(NC(=O)CN2CCCCC2)cc(Nc2ccnc3cc(Cl)ccc23)c1` had an IC50 in data set [1] of 141 nM. Besides, in data set [8], the cytotoxicity at 25 µM is 22%. Also, the NT result in data set [9], in data set [4] and in data set [5] was “Cytotoxicity upon MPMs at 2 uM” in each case. In addition, the cytotoxicity at 6.3 µM in data set [3] stood at 13%. The same compound gave a cytotoxicity at 1.6 µM in data set [10] of 0%.
In turn, `CC(C)(C)NCC(=O)Nc1cc(CO)cc(Nc2ccnc3cc(Cl)ccc23)c1` came in with an IC50 in data set [1] of 50.9 nM. This compound also had a cytotoxicity at 3.1 µM in data set [2] of 0%. The same compound displayed a cytotoxicity at 6.3 µM in data set [3] of 0%. Besides, the NT result in data set [4], in data set [5] and in data set [6] was “Cytotoxicity upon MPMs at 6.3 uM” each time. For the same compound, in data set [7], the cytotoxicity at 12.5 µM stood at 0%.
The compound `O=C(CN1CCSC1)Nc1cc(CO)cc(Nc2ccnc3cc(Cl)ccc23)c1` yielded an IC50 in data set [1] of 588 nM. Further, the cytotoxicity at 3.1 µM in data set [2] amounted to 0%. The compound further yielded a cytotoxicity at 6.3 µM in data set [3] of 0%. The NT result in data set [4], in [5] and in [6] was “Cytotoxicity upon MPMs at 6.3 uM” throughout. This compound registered a cytotoxicity at 12.5 µM in data set [7] of 0%.
As for `CC1CCN(CCCCC(=O)Nc2cc(CO)cc(Nc3ccnc4cc(Cl)ccc34)c2)CC1`, half-maximal inhibition in data set [1] (IC50) required 465 nM. In [2], this compound had a cytotoxicity at 3.1 µM of 0%. In data set [3], this compound showed a cytotoxicity at 6.3 µM of 0%. Besides, the NT entry in [4], in [5] and in data set [6] was “Cytotoxicity upon MPMs at 6.3 uM” in each case. For the same compound, in data set [7], the cytotoxicity at 12.5 µM is 0%.
